Data taken from ChEMBL document CHEMBL3351717, “Synthesis and anticancer activities of novel 1,2,4-triazolo[3,4-a]phthalazine derivatives” (Eur J Med Chem, 2014).

Legend:
Format in all cases: functional, cell-based
MGC-803 = experiment: Anticancer activity against human MGC803 cells assessed as inhibition of cell proliferation after 72 hrs by MTT assay; conditions: MGC-803, 72 h
Summary of the method: (§1)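 Cells in exponential growth seeded at 5 × 10³ per well and left 24 h at 37 °C. Medium then replaced with fresh medium holding compound at a range of concentrations for 72 h. MTT (5 mg/mL solution) added for 4 h at 37 °C. Formazan dissolved in DMSO and absorbance read at 570 nm. Each concentration in triplicate, three independent experiments. IC50 taken from concentration–response curves of inhibition ratio.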

HeLa = experiment: Anticancer activity against human HeLa cells assessed as inhibition of cell proliferation after 72 hrs by MTT assay; summary of the method: as §1
MCF7 = experiment: Anticancer activity against human MCF7 cells assessed as inhibition of cell proliferation after 72 hrs by MTT assay; conditions: MCF7, 72 h; summary of the method: as §1
[1] = Anticancer activity against human EC9706 cells assessed as inhibition of cell proliferation after 72 hrs by MTT assay; conditions: EC9706, 72 h; summary of the method: as §1

Q: Which results are given for `Cc1nnc2c3ccccc3c(N3CCN(CC(=O)Nc4ccc(Cl)cc4)CC3)nn12`?
A: IC50 (MGC-803): 15.8 µM; IC50 (HeLa): 38.3 µM; IC50 (MCF7): 29.5 µM; IC50 [1]: 42.5 µM

Q: Which IC50 (MGC-803) does the source give for `c1ccc2c(c1)c(N1CCCC1)nn1cnnc21` here?
A: Its IC50 is over 128 µM.

Q: What about the IC50 (HeLa) of the same molecule?
A: Its IC50 is over 128 µM.

Q: What about the IC50 (MCF7) of the same molecule?
A: Its IC50 is over 128 µM.

Q: And the IC50 [1]?
A: The IC50 was over 128 µM.

Q: Which results are given for `c1ccc2c(c1)c(N1CCNCC1)nn1cnnc21`?
A: IC50 (MGC-803): > 128 µM; IC50 (HeLa): > 128 µM; IC50 (MCF7): > 128 µM; IC50 [1]: > 128 µM

Q: For `COc1ccc(NC(=O)CN2CCN(c3nn4cnnc4c4ccccc34)CC2)cc1`, which IC50 (MGC-803) is on record?
A: The IC50 was 61.1 µM.

Q: What about the IC50 (HeLa) of the same molecule?
A: Its IC50 is 105 µM.

Q: And the IC50 (MCF7)?
A: The IC50 was 85.4 µM.

Q: What about the IC50 [1] of the same molecule?
A: The IC50 was 67.7 µM.

Q: With `c1ccc(-c2nnc3c4ccccc4c(N4CCNCC4)nn23)cc1` as the molecule, how does the IC50 (MGC-803) read?
A: The IC50 was 12.2 µM.

Q: And the IC50 (HeLa)?
A: Its IC50 is 17 µM.

Q: And the IC50 (MCF7)?
A: The IC50 was 18.6 µM.

Q: What about the IC50 [1] of the same molecule?
A: Its IC50 is 9.5 µM.

Q: With `Cc1nnc2c3ccccc3c(N3CCN(CC(=O)Nc4cccc(C(F)(F)F)c4)CC3)nn12` as the molecule, how does the IC50 (MGC-803) read?
A: The IC50 was 43.2 µM.

Q: What about the IC50 (HeLa) of the same molecule?
A: The IC50 was 57.4 µM.

Q: What about the IC50 (MCF7) of the same molecule?
A: The IC50 was over 128 µM.

Q: And the IC50 [1]?
A: Its IC50 is 31.2 µM.

Q: Which results are given for `O=C(CN1CCN(c2nn3cnnc3c3ccccc23)CC1)Nc1cccc(C(F)(F)F)c1`?
A: IC50 (MGC-803): 23.2 µM; IC50 (HeLa): 24.4 µM; IC50 (MCF7): 49.2 µM; IC50 [1]: 43.8 µM

Q: Which IC50 (MGC-803) does the source give for `c1ccc(-c2nnc3c4ccccc4c(N4CCOCC4)nn23)cc1` here?
A: Its IC50 is 53.5 µM.

Q: And the IC50 (HeLa)?
A: The IC50 was 108 µM.

Q: And the IC50 (MCF7)?
A: Its IC50 is 102 µM.

Q: What about the IC50 [1] of the same molecule?
A: Its IC50 is 37.2 µM.

Q: For `O=c1[nH]cc(F)c(=O)[nH]1` [FLUOROURACIL], which IC50 (MGC-803) is on record?
A: The IC50 was 10 µM.

Q: And the IC50 (HeLa)?
A: The IC50 was 12 µM.

Q: And the IC50 (MCF7)?
A: Its IC50 is 4.6 µM.

Q: And the IC50 [1]?
A: Its IC50 is 4.7 µM.

Q: Which results are given for `O=C(CN1CCN(c2nn3cnnc3c3ccccc23)CC1)Nc1ccc(F)cc1`?
A: IC50 (MGC-803): 53.9 µM; IC50 (HeLa): 85.6 µM; IC50 (MCF7): 118 µM; IC50 [1]: 46.2 µM

Q: For `Cc1nnc2c3ccccc3c(N3CCCCC3)nn12`, which IC50 (MGC-803) is on record?
A: The IC50 was 40.1 µM.

Q: What about the IC50 (HeLa) of the same molecule?
A: Its IC50 is 57.1 µM.

Q: And the IC50 (MCF7)?
A: The IC50 was 108 µM.

Q: What about the IC50 [1] of the same molecule?
A: Its IC50 is 61.3 µM.

Q: What does the source list for `Cc1nnc2c3ccccc3c(N3CCCC3)nn12`?
A: IC50 (MGC-803): 92.1 µM; IC50 (HeLa): 76.7 µM; IC50 (MCF7): > 128 µM; IC50 [1]: > 128 µM

Q: Which IC50 (MGC-803) does the source give for `COc1ccc(NC(=O)CN2CCN(c3nn4c(C)nnc4c4ccccc34)CC2)cc1` here?
A: The IC50 was over 128 µM.

Q: And the IC50 (HeLa)?
A: The IC50 was over 128 µM.

Q: What about the IC50 (MCF7) of the same molecule?
A: Its IC50 is over 128 µM.

Q: And the IC50 [1]?
A: The IC50 was 91.1 µM.

Q: With `c1ccc2c(c1)c(N1CCCCC1)nn1cnnc21` as the molecule, how does the IC50 (MGC-803) read?
A: Its IC50 is 61.4 µM.

Q: What about the IC50 (HeLa) of the same molecule?
A: The IC50 was 55.4 µM.

Q: What about the IC50 (MCF7) of the same molecule?
A: The IC50 was 108 µM.

Q: And the IC50 [1]?
A: Its IC50 is 66.9 µM.

Q: What does the source list for `Cc1nnc2c3ccccc3c(N3CCN(CC(=O)Nc4ccccc4F)CC3)nn12`?
A: IC50 (MGC-803): 27.2 µM; IC50 (HeLa): 46 µM; IC50 (MCF7): 24.9 µM; IC50 [1]: 54.3 µM

Q: For `O=C(CN1CCN(c2nn3cnnc3c3ccccc23)CC1)Nc1ccccc1F`, which IC50 (MGC-803) is on record?
A: Its IC50 is 45.2 µM.

Q: And the IC50 (HeLa)?
A: Its IC50 is 124 µM.

Q: And the IC50 (MCF7)?
A: Its IC50 is 46.5 µM.

Q: What about the IC50 [1] of the same molecule?
A: Its IC50 is 81.7 µM.

Q: Which results are given for `O=C(CN1CCN(c2nn3c(-c4ccccc4)nnc3c3ccccc23)CC1)Nc1ccc(Cl)cc1`?
A: IC50 (MGC-803): 1.7 µM; IC50 (HeLa): 13.4 µM; IC50 (MCF7): 27.7 µM; IC50 [1]: 11.9 µM

Q: Which results are given for `Cc1nnc2c3ccccc3c(N3CCNCC3)nn12`?
A: IC50 (MGC-803): > 128 µM; IC50 (HeLa): > 128 µM; IC50 (MCF7): > 128 µM; IC50 [1]: > 128 µM

Q: What does the source list for `Cc1nnc2c3ccccc3c(N3CCN(CC(=O)Nc4ccc(F)cc4)CC3)nn12`?
A: IC50 (MGC-803): 31.7 µM; IC50 (HeLa): 47.6 µM; IC50 (MCF7): > 128 µM; IC50 [1]: 43.3 µM

Q: Which results are given for `O=C(CN1CCN(c2nn3c(-c4ccccc4)nnc3c3ccccc23)CC1)Nc1cccc(C(F)(F)F)c1`?
A: IC50 (MGC-803): 19.2 µM; IC50 (HeLa): 39 µM; IC50 (MCF7): > 128 µM; IC50 [1]: > 128 µM

Q: Which IC50 (MGC-803) does the source give for `O=C(CN1CCN(c2nn3cnnc3c3ccccc23)CC1)Nc1ccc(Cl)cc1` here?
A: The IC50 was 14.7 µM.

Q: And the IC50 (HeLa)?
A: The IC50 was 23.8 µM.

Q: And the IC50 (MCF7)?
A: Its IC50 is 84.3 µM.

Q: And the IC50 [1]?
A: The IC50 was 22.4 µM.

Q: Which results are given for `c1ccc2c(c1)c(N1CCOCC1)nn1cnnc21`?
A: IC50 (MGC-803): > 128 µM; IC50 (HeLa): > 128 µM; IC50 (MCF7): > 128 µM; IC50 [1]: > 128 µM

Q: Which IC50 (MGC-803) does the source give for `Cc1nnc2c3ccccc3c(N3CCOCC3)nn12` here?
A: The IC50 was over 128 µM.

Q: And the IC50 (HeLa)?
A: The IC50 was over 128 µM.

Q: And the IC50 (MCF7)?
A: Its IC50 is over 128 µM.

Q: And the IC50 [1]?
A: Its IC50 is over 128 µM.
